How the values were obtained:
Settings in all cases: stereoisomer not certain
[1] = target: OR13G1 (Homo sapiens) (UniProt Q8NGZ3)
How it was run: (§1)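 Each entry records the cell line, G-protein, co-transfected protein and tags used. Methods varied with the source, often transient luciferase assays in mammalian cell lines. A receptor–molecule pair is called responsive (active) if the original authors judged its signal statistically different from baseline and non-responsive (inactive) otherwise.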

[2] = target: OR13H1 (Homo sapiens) (UniProt Q8NG92)
How it was run: as §1

[3] = target: OR13J1 (Homo sapiens) (UniProt Q8NGT2)
How it was run: as §1

[4] = target: OR14A16 (Homo sapiens) (UniProt Q8NHC5)
How it was run: as §1

[5] = target: OR14A2 (Homo sapiens) (UniProt Q96R54)
How it was run: as §1

[6] = target: OR14C36 (Homo sapiens) (UniProt Q8NHC7)
How it was run: as §1

[7] = target: OR14I1 (Homo sapiens) (UniProt A6ND48)
How it was run: as §1

[8] = target: OR14J1 (Homo sapiens) (UniProt Q9UGF5)
How it was run: as §1

[9] = target: OR14K1 (Homo sapiens) (UniProt Q8NGZ2)
How it was run: as §1

[10] = tested on: OR1A2 G256C W293C
How it was run: as §1

[11] = tested on: OR1B1
How it was run: as §1

[12] = target: OR1C1 (Homo sapiens) (UniProt Q15619)
How it was run: as §1

[13] = target: OR1D5 (Homo sapiens) (UniProt P58170)
How it was run: as §1

[14] = target: OR1E1 (Homo sapiens) (UniProt P30953)
How it was run: as §1

[15] = target: OR1E2 (Homo sapiens) (UniProt P47887)
How it was run: as §1

[16] = tested on: OR1E2
How it was run: as §1

[17] = target: OR1D4 (Homo sapiens) (UniProt P47884)
How it was run: as §1

Measured: odorant receptor agonist call

Chain of OR13H1 (Homo sapiens) (Q8NG92 whole entry): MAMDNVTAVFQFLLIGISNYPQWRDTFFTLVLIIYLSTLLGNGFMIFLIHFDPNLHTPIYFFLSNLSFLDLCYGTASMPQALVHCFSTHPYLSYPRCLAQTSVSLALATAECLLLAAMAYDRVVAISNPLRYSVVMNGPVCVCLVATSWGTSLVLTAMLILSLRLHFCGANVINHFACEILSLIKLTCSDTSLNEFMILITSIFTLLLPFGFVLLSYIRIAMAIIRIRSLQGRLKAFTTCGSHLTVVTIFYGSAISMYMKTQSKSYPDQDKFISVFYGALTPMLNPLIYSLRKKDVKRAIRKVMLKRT
Chain of OR14I1 (Homo sapiens) (A6ND48 whole entry): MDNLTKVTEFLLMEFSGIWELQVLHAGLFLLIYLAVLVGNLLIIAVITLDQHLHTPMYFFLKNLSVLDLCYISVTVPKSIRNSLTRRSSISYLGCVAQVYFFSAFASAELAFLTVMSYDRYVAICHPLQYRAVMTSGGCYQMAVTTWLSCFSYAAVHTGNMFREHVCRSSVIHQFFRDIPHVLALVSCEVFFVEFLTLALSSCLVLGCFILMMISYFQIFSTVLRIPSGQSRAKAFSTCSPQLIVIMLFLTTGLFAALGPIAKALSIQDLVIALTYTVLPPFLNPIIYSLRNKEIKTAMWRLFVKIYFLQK
Chain of OR14J1 (Homo sapiens) (Q9UGF5 whole entry): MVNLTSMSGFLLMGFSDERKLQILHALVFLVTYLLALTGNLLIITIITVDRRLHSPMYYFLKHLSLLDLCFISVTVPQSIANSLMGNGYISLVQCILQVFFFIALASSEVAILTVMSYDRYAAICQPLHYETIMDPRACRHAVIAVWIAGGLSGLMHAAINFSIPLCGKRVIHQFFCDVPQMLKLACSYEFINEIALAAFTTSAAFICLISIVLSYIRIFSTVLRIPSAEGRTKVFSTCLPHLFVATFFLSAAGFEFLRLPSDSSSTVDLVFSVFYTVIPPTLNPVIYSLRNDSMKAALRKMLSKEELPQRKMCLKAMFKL
Chain of OR1C1 (Homo sapiens) (Q15619 whole entry): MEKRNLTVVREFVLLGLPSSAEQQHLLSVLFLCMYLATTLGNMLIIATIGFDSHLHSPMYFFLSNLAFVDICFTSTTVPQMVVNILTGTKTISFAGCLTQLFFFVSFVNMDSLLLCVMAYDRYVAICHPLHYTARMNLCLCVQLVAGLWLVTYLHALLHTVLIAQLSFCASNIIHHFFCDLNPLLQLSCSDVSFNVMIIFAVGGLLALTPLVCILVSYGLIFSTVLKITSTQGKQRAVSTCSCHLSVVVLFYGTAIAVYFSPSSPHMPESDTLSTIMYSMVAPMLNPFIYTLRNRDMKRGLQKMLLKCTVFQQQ
Chain of OR14A2 (Homo sapiens) (Q96R54 whole entry): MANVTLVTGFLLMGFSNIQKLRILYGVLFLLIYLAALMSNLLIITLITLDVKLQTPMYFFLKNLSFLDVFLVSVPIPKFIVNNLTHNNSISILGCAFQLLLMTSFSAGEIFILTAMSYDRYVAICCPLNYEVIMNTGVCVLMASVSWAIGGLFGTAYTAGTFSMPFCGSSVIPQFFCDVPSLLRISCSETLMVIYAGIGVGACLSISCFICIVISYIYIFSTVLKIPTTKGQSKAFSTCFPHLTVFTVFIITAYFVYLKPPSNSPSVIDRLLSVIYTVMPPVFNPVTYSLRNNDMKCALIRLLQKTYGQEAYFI
Chain of OR1D5 (Homo sapiens) (P58170 whole entry): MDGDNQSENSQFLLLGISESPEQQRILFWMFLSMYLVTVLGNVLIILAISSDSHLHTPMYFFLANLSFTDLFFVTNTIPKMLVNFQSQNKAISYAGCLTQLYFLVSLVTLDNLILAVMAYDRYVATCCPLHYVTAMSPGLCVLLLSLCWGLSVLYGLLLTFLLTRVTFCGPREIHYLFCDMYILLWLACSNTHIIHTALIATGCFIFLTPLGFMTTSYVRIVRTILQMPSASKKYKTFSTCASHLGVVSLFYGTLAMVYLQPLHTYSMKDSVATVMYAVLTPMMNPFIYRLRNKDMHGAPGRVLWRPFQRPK
Chain of OR14K1 (Homo sapiens) (Q8NGZ2 whole entry): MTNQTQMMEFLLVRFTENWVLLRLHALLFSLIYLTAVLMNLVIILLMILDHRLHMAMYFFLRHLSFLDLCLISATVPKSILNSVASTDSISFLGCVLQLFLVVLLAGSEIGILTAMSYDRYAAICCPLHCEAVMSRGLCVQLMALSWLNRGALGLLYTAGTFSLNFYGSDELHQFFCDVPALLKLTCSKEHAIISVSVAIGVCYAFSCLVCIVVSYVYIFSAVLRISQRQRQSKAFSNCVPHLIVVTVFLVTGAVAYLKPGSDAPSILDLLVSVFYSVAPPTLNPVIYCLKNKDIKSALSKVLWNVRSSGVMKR
Chain of OR14A16 (Homo sapiens) (Q8NHC5 whole entry): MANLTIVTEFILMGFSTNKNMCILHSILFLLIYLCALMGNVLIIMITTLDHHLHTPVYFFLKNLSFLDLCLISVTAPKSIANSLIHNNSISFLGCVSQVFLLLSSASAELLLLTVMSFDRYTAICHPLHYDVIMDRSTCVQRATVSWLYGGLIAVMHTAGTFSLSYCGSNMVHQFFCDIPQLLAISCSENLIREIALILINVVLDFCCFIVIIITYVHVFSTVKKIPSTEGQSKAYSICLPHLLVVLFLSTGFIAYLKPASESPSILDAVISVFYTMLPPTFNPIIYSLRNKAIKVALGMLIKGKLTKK
Chain of OR14C36 (Homo sapiens) (Q8NHC7 whole entry): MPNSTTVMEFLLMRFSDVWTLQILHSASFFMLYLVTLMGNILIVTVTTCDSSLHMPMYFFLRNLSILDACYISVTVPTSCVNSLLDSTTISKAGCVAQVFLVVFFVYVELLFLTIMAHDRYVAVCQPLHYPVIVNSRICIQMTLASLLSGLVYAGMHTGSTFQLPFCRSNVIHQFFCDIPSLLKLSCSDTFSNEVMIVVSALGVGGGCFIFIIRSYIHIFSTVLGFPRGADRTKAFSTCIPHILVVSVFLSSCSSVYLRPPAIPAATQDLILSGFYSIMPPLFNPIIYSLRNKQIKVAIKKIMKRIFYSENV
Chain of OR13J1 (Homo sapiens) (Q8NGT2 whole entry): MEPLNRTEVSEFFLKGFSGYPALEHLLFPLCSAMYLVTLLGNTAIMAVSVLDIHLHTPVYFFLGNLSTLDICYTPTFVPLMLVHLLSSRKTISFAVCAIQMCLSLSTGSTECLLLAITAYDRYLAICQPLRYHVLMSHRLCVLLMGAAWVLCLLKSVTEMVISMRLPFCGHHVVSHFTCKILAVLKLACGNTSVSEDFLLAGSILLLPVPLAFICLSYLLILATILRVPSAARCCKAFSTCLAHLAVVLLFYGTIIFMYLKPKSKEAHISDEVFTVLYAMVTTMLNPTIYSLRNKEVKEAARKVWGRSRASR
Chain of OR13G1 (Homo sapiens) (Q8NGZ3 whole entry): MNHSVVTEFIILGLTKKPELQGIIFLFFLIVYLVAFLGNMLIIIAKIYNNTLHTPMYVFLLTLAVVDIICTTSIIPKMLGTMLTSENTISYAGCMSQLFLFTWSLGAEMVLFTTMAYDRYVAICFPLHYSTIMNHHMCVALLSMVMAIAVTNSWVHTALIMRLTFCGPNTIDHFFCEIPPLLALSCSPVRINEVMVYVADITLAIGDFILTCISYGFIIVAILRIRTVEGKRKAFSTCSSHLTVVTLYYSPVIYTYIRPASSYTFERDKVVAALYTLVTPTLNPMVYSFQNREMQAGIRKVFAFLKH
Chain of OR1B1 (as listed by the source): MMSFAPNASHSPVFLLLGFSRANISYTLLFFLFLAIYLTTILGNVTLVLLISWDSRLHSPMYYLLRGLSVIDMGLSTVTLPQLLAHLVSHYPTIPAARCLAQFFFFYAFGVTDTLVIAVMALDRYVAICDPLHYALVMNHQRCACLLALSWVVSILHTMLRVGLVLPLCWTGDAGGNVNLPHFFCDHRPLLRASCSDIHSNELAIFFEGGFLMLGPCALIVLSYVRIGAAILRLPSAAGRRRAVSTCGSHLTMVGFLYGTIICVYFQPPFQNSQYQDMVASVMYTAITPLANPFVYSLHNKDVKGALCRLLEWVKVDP
Chain of OR1E2 (Homo sapiens) (P47887 whole entry): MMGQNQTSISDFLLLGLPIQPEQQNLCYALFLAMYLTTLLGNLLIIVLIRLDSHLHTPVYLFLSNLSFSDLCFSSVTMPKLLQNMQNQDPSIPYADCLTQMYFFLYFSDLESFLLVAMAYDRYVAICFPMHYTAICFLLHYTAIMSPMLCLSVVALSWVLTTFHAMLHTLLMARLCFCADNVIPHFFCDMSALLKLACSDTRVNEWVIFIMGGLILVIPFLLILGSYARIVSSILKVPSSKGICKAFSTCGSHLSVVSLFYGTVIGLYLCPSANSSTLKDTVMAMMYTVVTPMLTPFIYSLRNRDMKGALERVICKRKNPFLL
Chain of OR1E2 (as listed by the source): as the sequence (P47887 whole entry) above, with C27R counted along it
Chain of OR1E1 (Homo sapiens) (P30953 whole entry): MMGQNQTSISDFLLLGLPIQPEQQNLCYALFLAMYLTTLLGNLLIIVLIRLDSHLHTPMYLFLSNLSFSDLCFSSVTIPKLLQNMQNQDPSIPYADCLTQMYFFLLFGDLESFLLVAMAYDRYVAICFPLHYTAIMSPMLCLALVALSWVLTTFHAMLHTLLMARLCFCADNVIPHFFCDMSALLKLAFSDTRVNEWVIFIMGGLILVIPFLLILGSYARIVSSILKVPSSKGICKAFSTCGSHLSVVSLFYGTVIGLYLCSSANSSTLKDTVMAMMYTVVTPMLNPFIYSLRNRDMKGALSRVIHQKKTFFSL
Chain of OR1D4 (Homo sapiens) (P47884 whole entry): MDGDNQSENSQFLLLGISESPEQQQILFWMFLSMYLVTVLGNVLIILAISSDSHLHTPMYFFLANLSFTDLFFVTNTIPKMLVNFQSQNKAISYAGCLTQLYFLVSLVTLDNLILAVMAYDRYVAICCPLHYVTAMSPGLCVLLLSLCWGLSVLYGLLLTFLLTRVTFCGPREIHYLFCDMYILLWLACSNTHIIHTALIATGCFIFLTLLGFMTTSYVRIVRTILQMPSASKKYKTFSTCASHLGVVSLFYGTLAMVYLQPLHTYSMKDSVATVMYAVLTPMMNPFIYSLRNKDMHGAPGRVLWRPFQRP

C=CCOC(=O)Cc1ccccc1
not listed: [17]
inactive: all other assays above

Cc1c([N+](=O)[O-])c(C)c([N+](=O)[O-])c(C(C)(C)C)c1[N+](=O)[O-]
not listed: [10] | [14] | [16]
inactive: all other assays above

— the M2OR odorant receptor database
